Data set [1] deals with Voltage-gated inwardly rectifying potassium channel KCNH2 (Homo sapiens, UniProt Q12809). Description: Inhibition of hERG transfected in HEK293 cells at 10 uM by patch clamp assay. The data set is classed as toxicity, cell-based. Particulars: hek293, 10 µM.
A short description of data set [2]: Cmax in CD-1 mouse at 10 mg/kg,po administration measured upto 48 hrs by LC-MS/MS analysis. The data set is classed as ADME, organism-based. As to conditions: in vivo. A digest of the protocol:
(§1)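 Oral gavage in ICR male mice (n = 3); dosing solution 1 mg/mL in 20% DMSO, 16% PEG, 4% dextrose in PBS. Tail-vein blood (10 μL) taken at 15, 30 min and 1, 2, 4, 8, 24, 48 h. Plasma quantified by LC-MS/MS against a 0.5–1000 ng/mL calibration; parameters from a non-compartmental extravascular model.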

Data set [3] has as its system PANC-1. Description: Cytotoxicity against human PANC-1 cells assessed as inhibition of cell growth incubated for 72 hrs by MTT assay. The class given is functional, cell-based. Particulars: PANC-1, 72 h. The method, boiled down: (§2)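 Cells seeded and grown to 70–80% confluence, then exposed for 72 h to a titration series (0.2–1000 nM). Viability read by MTT relative to untreated cells, with 6 replicates per concentration. IC50 fitted with a Hill-slope model.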

The test system of a further data set is Prostate cancer organoid. Briefly: Antitumor activity against patient derived Prostate cancer PDX organoid assessed as reduction in organoid formation measured after 2 weeks. The data set is classed as functional, tissue-based. Particulars: Homo sapiens. A digest of the protocol: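 Single cells from prostate cancer PDX tumors (collagenase I/III digest); 20000 cells embedded in collagen gel and cultured overnight, then treated or vehicle for 14 days with at least 5 wells per dose. Organoids imaged and counted on day 14; groups compared by Student t test.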

Data set [4] can be described thus: Half life in CD-1 mouse at 1 mg/kg,iv administration measured upto 48 hrs by LC-MS/MS analysis. The data set is classed as ADME, organism-based. Particulars: in vivo. A digest of the protocol: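 Single intravenous bolus in ICR male mice (n = 3, 6 weeks); dosing solution 0.5 mg/mL in 20% DMSO, 16% PEG, 4% dextrose in PBS. Tail-vein blood (10 μL) taken at 2, 5, 15, 30 min and 1, 2, 4, 8, 24, 48 h. Plasma quantified by LC-MS/MS against a 0.5–1000 ng/mL calibration; parameters from non-compartmental analysis.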

Data set [5] can be described thus: Toxicity in SCID mouse orthotopically xenografted with human Panc-1-Luc cells assessed as change in body weight at 10 mg/kg,ip administration once daily for 8 weeks. The class given is organism-based. Particulars: in vivo, 1344 h. The method, boiled down: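 Male SCID mice (8 weeks) received orthotopic pancreatic implants of Panc-1-Luc cells (0.5×10^6 per mouse). Mice randomized by luciferase imaging (n=5 per group). From day 8, dosed 10 mg/kg i.p. or solvent vehicle once daily. Body weight recorded weekly; mice euthanized at day 63.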
For orientation: Xenograft models place foreign cells or tissue in a host animal.

In another data set the test system is Panc-1-Luc. Description: Antitumor activity against human Panc-1-Luc cells orthotopically xenografted in SCID mouse assessed as reduction in tumor growth at 10 mg/kg,ip administration once daily for 63 days. As to conditions: time 63.0 day. The class given is functional, organism-based. A digest of the protocol: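 Panc-1-Luc cells (0.5×10^6) implanted orthotopically in pancreas of male SCID mice (8 weeks). Mice randomized by luciferase imaging (n = 5/group); from day 8 given 10 mg/kg or vehicle daily. Tumor measured weekly by luciferase imaging and calipers (length × width²/2), body weight weekly; tumors harvested at day 63.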

Data set [6] is described as follows: Tmax in CD-1 mouse at 10 mg/kg,po administration measured upto 48 hrs by LC-MS/MS analysis. As to conditions: in vivo. The class given is ADME, organism-based. A digest of the protocol: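 Male ICR mice (n=3) dosed by oral gavage at 10 mg/kg from a 1 mg/mL solution in 20% DMSO/16% PEG/4% dextrose in PBS. Tail-vein blood (10 μL) drawn at 15 and 30 min and at 1, 2, 4, 8, 24 and 48 h. Plasma quantified by LC-MS/MS against calibration standards. Parameters from non-compartmental extravascular model.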

Data set [7] relates to PANC-1. Description: Cytotoxicity against […] SRC-3.2 knockdown human PANC-1 cells assessed as inhibition of cell growth incubated for 72 hrs by MTT assay. The data set is classed as functional, cell-based. Particulars: PANC-1, 72 h. A digest of the protocol: (§3)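 PANC-1 cells with stable lentiviral shRNA knockdown of SRC-3 or control shRNA; SRC-3 levels checked by western blot. Cells treated with a dose series for 72 h and viability read by MTT.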
For orientation: Formazan colour is commonly taken as a measure of viable cells.

The test system of data set [8] is PANC-1. Description: Cytotoxicity against SiRNA mediated SRC-3.1 knockdown human PANC-1 cells assessed as inhibition of cell growth incubated for 72 hrs by MTT assay. The data set is classed as functional, cell-based. Particulars: PANC-1, 72 h. A digest of the protocol:
as §3

Data set [9] can be described thus: Antitumor activity against patient derived MDA-PCa-118b cells xenografted in SCID mouse assessed as reduction in femur volume at 10 mg/kg,ip administration measured after 4 weeks by CT imaging analysis. Details: scale not given: the % may be the effect or the level left. The data set is classed as functional, Homo sapiens. The method, boiled down: (§4)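 AR-PDX 118b cells (1×10^5) injected via intra-femoral artery in male SCID mice (8–9 weeks). After 2 weeks, 10 mg/kg/day ip or vehicle for 4 weeks (n = 9/group). X-ray imaging every two weeks. At the end, femurs CT-scanned (5 per group) with 3D-reconstruction tumor size, and H&E histology used for tumor/femur area ratio.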

The nature of data set [10]: Cytotoxicity against human MPANC96 cells assessed as inhibition of cell growth incubated for 72 hrs by MTT assay. The data set is classed as functional, cell-based. Particulars: MPANC96, 72 h. The method, boiled down:
as §2

The target in another data set is Mu-type opioid receptor (Homo sapiens, UniProt P35372). Briefly: Antagonist activity at OPRM1 (unknown origin) by cAMP assay. The class given is toxicity. The method, boiled down:
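Tested in a commercial off-target safety screening panel of 78 targets. Values reported as RC50, taken as IC50 except for agonist mode, where RC50 is EC50.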
In general terms: cAMP levels reflect the balance of adenylyl cyclase and phosphodiesterase activity.

For the next data set, the system named is BT-474. Briefly: Cytotoxicity against human BT-474 cells assessed as inhibition of cell growth incubated for 72 hrs by MTT assay. The class given is functional, cell-based. Particulars: BT-474, 72 h. A digest of the protocol:
as §2

For data set [11], the system named is MDA-PCa-118b. Briefly: Antitumor activity against patient derived MDA-PCa-118b cells xenografted in SCID mouse assessed as reduction in bone damage at 10 mg/kg,ip administration measured after 4 weeks by X-ray imaging analysis. The class given is functional, organism-based. As to conditions: Homo sapiens. The method, boiled down: as §4
A short description of data set [12]: Tmax in CD-1 mouse at 1 mg/kg,iv administration measured upto 48 hrs by LC-MS/MS analysis. The data set is classed as ADME, organism-based. As to conditions: in vivo. The method, boiled down:
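Male ICR mice (n=3, 6 weeks) given 1 mg/kg i.v. from a 0.5 mg/mL solution in 20% DMSO/16% PEG/4% dextrose in PBS. Tail-vein blood (10 μL) drawn at 2, 5, 15 and 30 min and at 1, 2, 4, 8, 24 and 48 h. Plasma quantified by LC-MS/MS against 0.5–1000 ng/mL calibration standards with QC samples. Parameters from non-compartmental analysis.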

Data set [13] is described as follows: Antitumor activity against patient derived MDA-PCa-118b cells xenografted in SCID mouse assessed as reduction in ratio of tumor area to femur area at 10 mg/kg,ip administration measured after 4 weeks by CT imaging analysis. The class given is functional, Homo sapiens. More on the design: scale not given: the % may be the effect or the level left. A digest of the protocol: as §4

Data set [14] deals with MDA-PCa-118b. Briefly: Antitumor activity against patient derived MDA-PCa-118b cells xenografted in SCID mouse assessed as reduction in bone metastasis at 10 mg/kg,ip administration measured after 4 weeks by X-ray imaging analysis. The class given is functional, organism-based. Particulars: Homo sapiens. The method, boiled down:
as §4

Data set [15] can be described thus: AUC (0 to t) in CD-1 mouse at 10 mg/kg,po administration measured upto 48 hrs by LC-MS/MS analysis. The class given is ADME, organism-based. As to conditions: in vivo. The method, boiled down: as §1
The subject of the next data set is MDA-MB-468. Briefly: Cytotoxicity against human MDA-MB-468 cells assessed as inhibition of cell growth incubated for 72 hrs by MTT assay. The class given is functional, cell-based. Particulars: MDA-MB-468, 72 h. A digest of the protocol: as §2

1 molecule from ChEMBL document CHEMBL5543124, “Lead Compound Development of SRC-3 Inhibitors with Improved Pharmacokinetic Properties and Anticancer Efficacy” (J Med Chem, 2024) can be followed below.

Calls of active or inactive are those of the source. No cut-off for these calls is given here.

Broadly, the Cmax is the highest concentration seen after dosing. What is called IC50 is the concentration at which inhibition is half-maximal. The Tmax is the time from dosing to the highest level.

Mu-type opioid receptor, sequence (P35372 whole entry): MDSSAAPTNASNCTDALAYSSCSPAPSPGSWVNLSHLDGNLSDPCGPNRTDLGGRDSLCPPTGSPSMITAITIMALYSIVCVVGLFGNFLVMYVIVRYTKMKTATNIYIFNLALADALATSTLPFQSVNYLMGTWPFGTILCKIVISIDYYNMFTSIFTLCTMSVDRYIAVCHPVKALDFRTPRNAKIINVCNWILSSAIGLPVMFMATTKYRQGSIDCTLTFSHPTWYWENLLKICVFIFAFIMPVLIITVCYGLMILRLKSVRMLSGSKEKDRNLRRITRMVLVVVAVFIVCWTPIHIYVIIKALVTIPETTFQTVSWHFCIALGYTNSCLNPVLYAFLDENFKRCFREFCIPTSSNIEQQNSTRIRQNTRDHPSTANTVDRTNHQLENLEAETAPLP
Voltage-gated inwardly rectifying potassium channel KCNH2, sequence (Q12809 whole entry): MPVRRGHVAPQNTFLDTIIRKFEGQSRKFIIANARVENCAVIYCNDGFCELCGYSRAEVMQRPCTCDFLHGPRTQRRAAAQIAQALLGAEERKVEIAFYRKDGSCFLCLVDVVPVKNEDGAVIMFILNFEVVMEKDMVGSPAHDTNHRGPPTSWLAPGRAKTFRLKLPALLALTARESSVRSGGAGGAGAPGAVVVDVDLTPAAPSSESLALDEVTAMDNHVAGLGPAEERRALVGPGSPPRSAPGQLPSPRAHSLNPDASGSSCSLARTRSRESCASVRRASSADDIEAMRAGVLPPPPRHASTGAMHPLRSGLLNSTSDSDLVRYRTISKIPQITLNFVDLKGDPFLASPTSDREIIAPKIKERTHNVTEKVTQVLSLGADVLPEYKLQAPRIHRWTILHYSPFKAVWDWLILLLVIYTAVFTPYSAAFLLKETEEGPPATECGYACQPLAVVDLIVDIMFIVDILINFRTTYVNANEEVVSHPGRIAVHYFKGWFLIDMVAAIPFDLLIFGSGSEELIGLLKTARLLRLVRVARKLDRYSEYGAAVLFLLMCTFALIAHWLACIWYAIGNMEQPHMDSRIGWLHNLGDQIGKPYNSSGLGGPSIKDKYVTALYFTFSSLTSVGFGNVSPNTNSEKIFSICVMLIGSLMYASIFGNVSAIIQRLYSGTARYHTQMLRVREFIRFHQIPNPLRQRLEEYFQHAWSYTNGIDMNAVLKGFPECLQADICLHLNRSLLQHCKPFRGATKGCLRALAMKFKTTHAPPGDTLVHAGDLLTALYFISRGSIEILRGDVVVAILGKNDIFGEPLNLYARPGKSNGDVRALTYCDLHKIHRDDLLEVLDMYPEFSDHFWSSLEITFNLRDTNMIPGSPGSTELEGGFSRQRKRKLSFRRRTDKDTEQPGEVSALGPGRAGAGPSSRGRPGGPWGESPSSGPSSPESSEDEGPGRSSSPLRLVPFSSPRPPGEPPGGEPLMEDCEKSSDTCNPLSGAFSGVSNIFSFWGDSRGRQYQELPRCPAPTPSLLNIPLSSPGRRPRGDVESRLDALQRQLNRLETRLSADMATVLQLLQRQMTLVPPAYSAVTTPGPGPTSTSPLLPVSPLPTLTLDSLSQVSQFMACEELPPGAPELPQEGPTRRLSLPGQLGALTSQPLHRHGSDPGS

On to `C/C(=N\N=c1/[nH]c2cc(F)c(F)cc2n1C)c1ccc(F)cn1`, for which the “inhibition (INH)” value in data set [1] was “Active”. Also, the Cmax in [2] was 217 ng/mL. Besides, the IC50 in the data set on PANC-1 [3] turned out to be 29 nM; in the data set on PANC-1 [7], 119 nM; in the data set on PANC-1 [8] it was 147 nM; in data set [10], 28 nM; against Mu-type opioid receptor, 3100 nM; in the data set on BT-474 it was 0.8 nM. Also, in the data set on MDA-MB-468, the IC50 was found to be 15 nM. Also, the outcome with Prostate cancer organoid, with Panc-1-Luc, with MDA-PCa-118b [11] and in the data set with MDA-PCa-118b [14] was Active. In data set [4], this molecule registered a t1/2 of 1350 min. Moreover, the figures for the Activity result in [5], in data set [9] and in data set [13] were “Non-Toxic”, more than 55% and more than 50%, respectively. Also, the Tmax in data set [6] amounted to 15 min; in [12], 1.98 min. Besides, in [15], the AUCt was 1719 ng·h/mL.
